Several values for one entry are separate records, joined by “and”; a condition that tells them apart may be missing. Equal values may be shown once. Read-outs that look alike come from different tables or passages of the source.
Legend:
wild type cytochrome bo3 [1] = target: T1, wild type cytochrome bo3 (Escherichia coli, UniProt P0ABI8); test: steady state ubiquinol-1 oxidase activity; assay type: biochemical, E. coli; settings: for pattern of inhibition: double-reciprocal plot vs ubiquinol-1
cytochrome bo3 R257Q [2] = target: T2, cytochrome bo3 R257Q (Escherichia coli, UniProt P0ABI8, R257Q); test: HQNO binding monitored by fluorescence anisotropy; design: species or system E. coli; settings: read-out: Kd HQNO
T2 sequence (P0ABJ1 25-315): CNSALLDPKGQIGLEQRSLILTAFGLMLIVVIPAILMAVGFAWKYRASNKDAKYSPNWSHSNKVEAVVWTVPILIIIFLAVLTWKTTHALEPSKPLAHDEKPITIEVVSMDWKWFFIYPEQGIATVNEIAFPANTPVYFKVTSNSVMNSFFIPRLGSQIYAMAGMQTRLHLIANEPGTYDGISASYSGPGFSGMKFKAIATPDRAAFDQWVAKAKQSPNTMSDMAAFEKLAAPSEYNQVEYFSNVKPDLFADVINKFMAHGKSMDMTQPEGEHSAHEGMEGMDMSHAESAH
T2 sequence (P0ABI8 whole entry R257Q): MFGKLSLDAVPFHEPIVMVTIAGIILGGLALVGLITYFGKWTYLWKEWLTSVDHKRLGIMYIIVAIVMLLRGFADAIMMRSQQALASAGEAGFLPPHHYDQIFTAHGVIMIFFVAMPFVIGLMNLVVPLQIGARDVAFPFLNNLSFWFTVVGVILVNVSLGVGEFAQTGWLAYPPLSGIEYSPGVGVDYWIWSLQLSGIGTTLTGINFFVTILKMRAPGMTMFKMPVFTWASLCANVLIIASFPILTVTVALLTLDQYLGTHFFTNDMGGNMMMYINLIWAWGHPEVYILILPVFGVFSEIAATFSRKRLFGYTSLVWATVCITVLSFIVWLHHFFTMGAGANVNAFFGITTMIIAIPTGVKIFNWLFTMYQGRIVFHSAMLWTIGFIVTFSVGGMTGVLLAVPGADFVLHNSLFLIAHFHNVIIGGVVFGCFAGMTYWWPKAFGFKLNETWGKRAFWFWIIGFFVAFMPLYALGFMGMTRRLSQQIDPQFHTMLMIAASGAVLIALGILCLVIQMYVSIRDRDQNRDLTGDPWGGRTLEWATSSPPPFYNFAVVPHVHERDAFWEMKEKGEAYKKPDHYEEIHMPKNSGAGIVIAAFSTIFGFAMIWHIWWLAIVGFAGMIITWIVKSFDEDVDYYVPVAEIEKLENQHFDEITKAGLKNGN
T2 sequence (P0ABJ3 whole entry, further chain): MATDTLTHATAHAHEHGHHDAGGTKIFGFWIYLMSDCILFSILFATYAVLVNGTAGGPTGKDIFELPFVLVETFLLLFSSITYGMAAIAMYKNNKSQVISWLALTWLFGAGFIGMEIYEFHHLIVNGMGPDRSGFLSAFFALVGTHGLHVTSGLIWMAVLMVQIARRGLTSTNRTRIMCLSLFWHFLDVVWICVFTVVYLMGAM
T2 sequence (P0ABJ6 whole entry, further chain): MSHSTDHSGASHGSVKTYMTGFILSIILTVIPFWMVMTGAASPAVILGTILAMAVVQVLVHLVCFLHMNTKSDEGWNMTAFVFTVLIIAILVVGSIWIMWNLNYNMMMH

wild type cytochrome bo3 [3] = target: T1, wild type cytochrome bo3; test: HQNO binding monitored by fluorescence anisotropy; design: species or system E. coli; settings: for Kd: read-out: Kd HQNO
cytochrome bo3 D188A [4] = target: T3, cytochrome bo3 D188A (Escherichia coli, UniProt P0ABI8, D188A); test: HQNO binding monitored by fluorescence anisotropy; design: species or system E. coli; settings: read-out: Kd HQNO
T3 sequence (P0ABI8 whole entry D188A): as the sequence (P0ABI8 whole entry R257Q) above, with D188A, Q257R counted along it
T3 sequence (P0ABJ6 whole entry, further chain): as the sequence (P0ABJ6 whole entry, further chain) above
T3 sequence (P0ABJ3 whole entry, stated change not applied, further chain): as the sequence (P0ABJ3 whole entry, further chain) above
T3 sequence (P0ABJ1 25-315, further chain): as the sequence (P0ABJ1 25-315) above

wild type cytochrome bo3 [5] = target: T1, wild type cytochrome bo3; test: EPR of the semiquinone formed at the QH-site; assay type: biochemical, E. coli; settings: excess (5-fold) of inhibitor
In short: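 Continuous-wave X-band EPR of wild-type enzyme purified in dodecylmaltoside, carrying bound ubiquinone-8 at the QH site. Enzyme was incubated with a 5-fold excess of test compound, at 50 μM enzyme in one series. Sample preparation followed earlier published methods.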

[6] = target: wild type cytochrome bo3 (no bound Q8) (Escherichia coli, UniProt P0ABI8); test: HQNO binding monitored by fluorescence anisotropy; design: species or system E. coli; settings: read-out: Kd HQNO
Sequence of wild type cytochrome bo3 (no bound Q8) (P0ABJ3 whole entry): as the sequence (P0ABJ3 whole entry, further chain) above
Sequence of wild type cytochrome bo3 (no bound Q8) (P0ABJ1 25-315, further chain): as the sequence (P0ABJ1 25-315) above
Sequence of wild type cytochrome bo3 (no bound Q8) (P0ABI8 whole entry): as the sequence (P0ABI8 whole entry R257Q) above, with Q257R counted along it
Sequence of wild type cytochrome bo3 (no bound Q8) (P0ABJ6 whole entry, further chain): as the sequence (P0ABJ6 whole entry, further chain) above
In short: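 Quinone-free enzyme was made by diluting ≥50-fold into 50 mM K2HPO4, 0.1% Triton X-100, pH 8.3, and binding to Ni-NTA for several hours at 4 °C. It was washed into dodecylmaltoside, eluted with 100 mM imidazole and dialysed. Enzyme was titrated into pH 8.3 dodecylmaltoside buffer holding fixed 1 μM test compound. Anisotropy was read at ex 341/em 480 nm against a ligand-free control, and fit with an independent-sites model.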

cytochrome bo3 W^II136A [7] = target: cytochrome bo3 W^II136A (Escherichia coli, UniProt P0ABI8); test: HQNO binding monitored by fluorescence anisotropy; design: species or system E. coli; settings: read-out: Kd HQNO
Sequence of cytochrome bo3 W^II136A (Escherichia coli, UniProt P0ABI8) (P0ABJ6 whole entry): as the sequence (P0ABJ6 whole entry, further chain) above
Sequence of cytochrome bo3 W^II136A (Escherichia coli, UniProt P0ABI8) (P0ABJ3 whole entry, further chain): as the sequence (P0ABJ3 whole entry, further chain) above
Sequence of cytochrome bo3 W^II136A (Escherichia coli, UniProt P0ABI8) (P0ABI8 whole entry): as the sequence (P0ABI8 whole entry R257Q) above, with Q257R counted along it
Sequence of cytochrome bo3 W^II136A (Escherichia coli, UniProt P0ABI8) (P0ABJ1 25-315 W136A, further chain): as the sequence (P0ABJ1 25-315) above, with W112A counted along it

cytochrome bo3 D188N [8] = target: T4, cytochrome bo3 D188N (Escherichia coli, UniProt P0ABI8, D188N); test: HQNO binding monitored by fluorescence anisotropy; design: species or system E. coli; settings: read-out: Kd HQNO
T4 sequence (P0ABI8 whole entry D188N): as the sequence (P0ABI8 whole entry R257Q) above, with D188N, Q257R counted along it
T4 sequence (P0ABJ3 whole entry, stated change not applied, further chain): as the sequence (P0ABJ3 whole entry, further chain) above
T4 sequence (P0ABJ6 whole entry, further chain): as the sequence (P0ABJ6 whole entry, further chain) above
T4 sequence (P0ABJ1 25-315, further chain): as the sequence (P0ABJ1 25-315) above

cytochrome bo3 H98S = cytochrome bo3 H98S (Escherichia coli, UniProt P0ABI8, H98S); test: HQNO binding monitored by fluorescence anisotropy; design: species or system E. coli; settings: read-out: Kd HQNO
Sequence of cytochrome bo3 H98S (P0ABI8 whole entry H98S): as the sequence (P0ABI8 whole entry R257Q) above, with H98S, Q257R counted along it
Sequence of cytochrome bo3 H98S (P0ABJ3 whole entry, further chain): as the sequence (P0ABJ3 whole entry, further chain) above
Sequence of cytochrome bo3 H98S (P0ABJ6 whole entry, further chain): as the sequence (P0ABJ6 whole entry, further chain) above
Sequence of cytochrome bo3 H98S (P0ABJ1 25-315, further chain): as the sequence (P0ABJ1 25-315) above

cytochrome bo3 R257Q [9] = target: T2, cytochrome bo3 R257Q; test: steady state ubiquinol-1 oxidase activity; assay type: biochemical, E. coli; settings: read-out: KM UQ1H2
cytochrome bo3 D188N [10] = target: T4, cytochrome bo3 D188N; test: steady state ubiquinol-1 oxidase activity; assay type: biochemical, E. coli; settings: read-out: KM UQ1H2
cytochrome bo3 W^II136A [11] = target: cytochrome bo3 W^II136A (Escherichia coli, UniProt P0ABI8+P0ABJ1, W136A); test: steady state ubiquinol-1 oxidase activity; assay type: biochemical, E. coli; settings: read-out: KM UQ1H2
Sequence of cytochrome bo3 W^II136A (Escherichia coli, UniProt P0ABI8+P0ABJ1, W136A) (P0ABI8 whole entry): as the sequence (P0ABI8 whole entry R257Q) above, with Q257R counted along it
Sequence of cytochrome bo3 W^II136A (Escherichia coli, UniProt P0ABI8+P0ABJ1, W136A) (P0ABJ6 whole entry, further chain): as the sequence (P0ABJ6 whole entry, further chain) above
Sequence of cytochrome bo3 W^II136A (Escherichia coli, UniProt P0ABI8+P0ABJ1, W136A) (P0ABJ1 25-315 W136A): as the sequence (P0ABJ1 25-315) above, with W112A counted along it
Sequence of cytochrome bo3 W^II136A (Escherichia coli, UniProt P0ABI8+P0ABJ1, W136A) (P0ABJ3 whole entry, further chain): as the sequence (P0ABJ3 whole entry, further chain) above

cytochrome bo3 D188A [12] = target: T3, cytochrome bo3 D188A; test: steady state ubiquinol-1 oxidase activity; assay type: biochemical, E. coli; settings: read-out: KM UQ1H2

T1 sequence (P0ABJ1 25-315): as the sequence (P0ABJ1 25-315) above
T1 sequence (P0ABJ3 whole entry, further chain): as the sequence (P0ABJ3 whole entry, further chain) above
T1 sequence (P0ABJ6 whole entry, further chain): as the sequence (P0ABJ6 whole entry, further chain) above
T1 sequence (P0ABI8 whole entry): as the sequence (P0ABI8 whole entry R257Q) above, with Q257R counted along it

Compound: CCCCCCCc1cc(=O)c2ccccc2n1O [HQNO]
- pattern of inhibition (wild type cytochrome bo3 [1]): noncompetitive
- Ki (wild type cytochrome bo3 [1]; read-out: Ki, inhibition of ubiquinol-1 oxidase activity by HQNO, coupled assay, enzyme with ubiquinone-8 bound to the QH site): 0.74 µM
- Kd (cytochrome bo3 R257Q [2]): 4 µM
- Kd (wild type cytochrome bo3 [3]; wild type + 300 μM Q1): 4.1 µM
- Kd (wild type cytochrome bo3 [3]; wild type + 1500 μM Q1): 6.8 µM
- Kd (wild type cytochrome bo3 [3]; wild type, one equivalent of ubiquinone-8 bound, 1 μM HQNO, pH 8.3): 4 µM
- number of HQNO binding sites (best fit, independent sites model) (wild type cytochrome bo3 [3]; wild type with ubiquinone-8 bound): 1.1 and 1
- Kd (cytochrome bo3 D188A [4]): 5 µM
- effect on formation of the semiquinone at the QH-site (EPR signal) (wild type cytochrome bo3 [5]): prevents formation of the semiquinone
- Kd [6]: 5.8 µM
- Kd (cytochrome bo3 W^II136A [7]): 4.1 µM
- Kd (cytochrome bo3 D188N [8]): 4 µM
- Kd (cytochrome bo3 H98S): 3.6 µM

Compound: CCCCCCCCCCc1c(C)c(=O)c2ccccc2n1O [AC1-10, aurachin C1-10]
- pattern of inhibition (wild type cytochrome bo3 [1]): competitive
- effect on formation of the semiquinone at the QH-site (EPR signal) (wild type cytochrome bo3 [5]): prevents formation of the semiquinone EPR signal

Compound: COc1c(O)c(C)c(CC=C(C)C)c(O)c1OC [UQ1H2, ubiquinol-1]
- Km (wild type cytochrome bo3 [1]; read-out: KM UQ1H2, wild type): 53 µM
- Km (cytochrome bo3 R257Q [9]): 60 µM
- Km (cytochrome bo3 D188N [10]): 52 µM
- Km (cytochrome bo3 W^II136A [11]): 63 µM
- Km (cytochrome bo3 D188A [12]): 56 µM

From article PMC2922442 (Biochimica et biophysica acta, 2010)
